# Reference: ChEMBL document CHEMBL4321820, “Identification and Optimization of Mechanism-Based Fluoroallylamine Inhibitors of Lysyl Oxidase-like 2/3” (J Med Chem, 2019)
# The source made the active and inactive calls. The rule behind the calls is not given here.
# Tests used:
# Mus musculus [1] = test: Antifibrotic activity in CCl4-induced BALB/c mouse model of liver fibrosis assessed as liver fibrosis area at 50 mg/kg, po administered for 6 weeks by picro-sirius red staining based microscopy; format: functional, organism-based
# Procedure, shortened: (§1)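 Female BALB/c mice given CCl4 i.p. (1 mL/kg of 25% CCl4 in olive oil) twice weekly for 6 weeks; sacrificed 48 h after last dose. Test articles oral, once daily: prophylactic weeks 1-6 or therapeutic weeks 4-6; imatinib control 50 mg/kg daily weeks 1-6. One formalin-fixed liver lobe stained for Picro Sirius Red and α-SMA; fibrotic area as % of total liver area; mean ± SEM, one-way ANOVA with Dunnett's test.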
# Mus musculus [2] = test: Effect on plasma ALT level in CCl4-induced BALB/c mouse model of liver fibrosis at 50 mg/kg, po administered for 6 weeks; format: ADME, organism-based; conditions: in vivo, 1008 h
# Procedure, shortened: (§2)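 CCl4 liver fibrosis in female BALB/c mice: CCl4 i.p. (1 mL/kg 25% in olive oil) twice weekly for 6 weeks, sacrifice 48 h after final injection. Oral once-daily dosing weeks 1-6 or weeks 4-6; imatinib 50 mg/kg daily weeks 1-6. ALT and AST measured in plasma.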
# Mus musculus [3] = test: Effect on plasma AST level in CCl4-induced BALB/c mouse model of liver fibrosis at 50 mg/kg, po administered for 6 weeks; format: ADME, organism-based; conditions: in vivo, 1008 h; procedure, shortened: as §2
# Mus musculus [4] = test: Antifibrotic activity in CCl4-induced BALB/c mouse model of liver fibrosis assessed as reduction in liver fibrosis area at 50 mg/kg, po administered for 6 weeks by alpha-SMA staining based microscopy; format: functional, organism-based; procedure, shortened: as §1
# Mus musculus [5] = test: Antifibrotic activity in bleomycin-induced C57BL/6 mouse model of lung fibrosis assessed as reduction in Ashcroft score at 50 mg/kg, ip administered on day 7 to 27 and measured on day 28 by H and E staining based microscopy; format: functional; conditions: C57BL/6, ip
# Procedure, shortened: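 Female C57BL/6 mice, 6-8 weeks old, under isoflurane received intranasal bleomycin sulphate 0.05 U/mouse in PBS; controls got PBS. Once-daily i.p. treatment days 7-27, n=12/group; imatinib 50 mg/kg i.p. as comparator. Sacrifice at day 28; lung fibrosis scored by Ashcroft score.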
# [6] = Time during which plasma concentration exceed invitro IC50 for recombinant human LOXL2 in BALB/c mouse administered with (Z)-Ethyl1-(4-Amino-2-fluorobut-2-en-1-yl)-3-(3-(N,N-dimethylsulfamoyl)phenyl)-2-methyl-1H-indole-5-carboxylate Hydrochloride at 20 mg/kg, po administered via gavage by HPLC-MS/MS analysis; format: ADME, organism-based; conditions: in vivo
SMILES,inhibition (Mus musculus [1]),Activity (Mus musculus [2]),Activity (Mus musculus [3]),inhibition (Mus musculus [4]),inhibition in vivo at 50 mg/kg (Mus musculus [5]),T>IC50 [6]
Cc1ccc(NC(=O)c2ccc(CN3CCN(C)CC3)cc2)cc1Nc1nccc(-c2cccnc2)n1 [IMATINIB],inactive,Non-Toxic,Non-Toxic,Active,50 to 70%,
Cc1c(-c2cccc(S(=O)(=O)N(C)C)c2)c2cc(C(=O)O)ccc2n1C/C(F)=C/CN,,,,,,> 6 h
